Legend:
[1] = Growth inhibition of NCI60 cells; type: functional; conditions: Homo sapiens; for CC50: read-out: LC50 (the source's name)
How it was run: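 Run in the NCI in vitro 60 human cancer cell line panel. Potency is given as mean GI50 and mean LC50 (µM) across the panel. Individual lines with LC50 below 1 µM are reported separately.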

[2] = Growth inhibition of human LOXIMV1 cells after 72 hrs by MTT assay; type: functional; conditions: LOX IMV1, 72 h, read-out: LC50 (the source's name)
[3] = system: HCT-116; assay: Growth inhibition of human HCT116 cells after 72 hrs by MTT assay; type: functional, cell-based; conditions: HCT-116, 72 h, read-out: LC50 (the source's name)
How it was run: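 Human cancer cells given 72 h continuous drug exposure, growth measured by MTT assay; part of a preliminary five-line screen (colon HCT-116, HT29; breast MCF-7, MDA 468; non-small cell lung A549).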

[4] = system: BT-549; assay: Growth inhibition of human BT549 cells after 72 hrs by MTT assay; type: functional; conditions: BT-549, 72 h, read-out: LC50 (the source's name)
[5] = system: ACHN; assay: Growth inhibition of human ACHN cells after 72 hrs by MTT assay; type: functional; conditions: read-out: LC50 (the source's name)
[6] = system: A498; assay: Growth inhibition of human A498 cells after 72 hrs by MTT assay; type: functional; conditions: A498, 72 h, read-out: LC50 (the source's name)
[7] = system: SK-MEL-5; assay: Growth inhibition of human SKMEL5 cells after 72 hrs by MTT assay; type: functional; conditions: SK-MEL-5, 72 h, read-out: LC50 (the source's name)
[8] = system: CAKI-1; assay: Growth inhibition of human CAKI1 cells after 72 hrs by MTT assay; type: functional; conditions: CAKI-1, 72 h, read-out: LC50 (the source's name)

| SMILES | GI50 [1] [nM] | CC50 [1] [nM] | CC50 [2] [nM] | CC50 [3] [nM] | CC50 [4] [nM] | CC50 [5] [nM] | CC50 [6] [nM] | CC50 [7] [nM] | CC50 [8] [nM] |
| --- | --- | --- | --- | --- | --- | --- | --- | --- | --- |
| COC(=O)CCc1ccc(S(=O)(=O)n2c(C3(O)C=CC(=O)C=C3)cc3ccc(F)cc32)cc1 | 500 | 10500 | 810 | 720 | 740 | – | – | – | – |
| O=C1C=CC(O)(c2cc3ccc(F)cc3n2S(=O)(=O)c2ccccc2)C=C1 | 16 | 2240 | – | – | – | – | – | – | – |
| O=C1C=CC(O)(c2cc3ccc(F)cc3n2S(=O)(=O)c2ccc(CCC(=O)O)cc2)C=C1 | 2500 | 29500 | – | – | – | – | – | – | – |
| Cc1ccc(S(=O)(=O)n2c(C3(O)C=CC(=O)C=C3)cc3ccncc32)cc1 | 170 | 5750 | 60 | < 10 | – | 50 | – | – | – |
| CN(C)c1cccc2c(S(=O)(=O)n3c(C4(O)C=CC(=O)C=C4)cc4ccccc43)cccc12 | 190 | 13200 | – | – | – | 410 | 60 | – | – |
| COC(=O)CCc1ccc(S(=O)(=O)n2c(C3(O)C=CC(=O)C=C3)cc3ccccc32)cc1 | 680 | 22900 | – | 20 | – | – | – | 600 | – |
| O=C1C=CC(O)(c2nc3ccccc3s2)C=C1 | 230 | 3390 | – | – | – | – | – | – | – |
| CCOC(=O)Nc1ccc(S(=O)(=O)n2c(C3(O)C=CC(=O)C=C3)cc3ccccc32)cc1 | 190 | 7580 | – | 295 | – | 600 | – | – | – |
| Cc1ccc(S(=O)(=O)n2c(C3(O)C=CC(=O)C=C3)cc3ccccc32)cc1 | 110 | 7240 | < 10 | < 10 | – | 40 | – | – | – |
| O=C1C=CC(O)(c2cc3ccccc3n2S(=O)(=O)c2ccc(CCC(=O)O)cc2)C=C1 | 2340 | 23400 | – | – | – | – | – | – | – |
| O=C1C=CC(O)(c2cc3cnccc3n2S(=O)(=O)c2ccccc2)C=C1 | 340 | 13800 | – | 930 | – | – | – | – | 470 |
| O=C1C=CC(O)(c2cc3ccccc3n2S(=O)(=O)c2ccccc2)C=C1 | 39 | 2950 | – | 30 | – | – | – | – | 50 |
| O=C1C=CC(O)(c2cc3ccccc3n2S(=O)(=O)c2cccnc2)C=C1 | 410 | 14100 | – | 290 | – | – | – | – | – |

Source: ChEMBL document CHEMBL1142980, “Quinols as novel therapeutic agents. 7.1 Synthesis of antitumor 4-[1-(arylsulfonyl-1H-indol-2-yl)]-4-hydroxycyclohexa-2,5-dien-1-ones by Sonogashira reactions” (J Med Chem, 2007)
